In the library only some 4.1% were active in any assay of this set; here they are far more common.
SMARCA2 act – increases SMARCA2 function in MMTV reporter cells; MG213 cells, MMTV-luciferase reporter, dexamethasone, overnight; activation, % at 9.1 µM; 370,000 compounds, 1% hits; in the data active = activation above about 7.8%
TAG inh – inhibitors of triacylglycerol accumulation; H9c2 cells, Nile Red lipid (TAG) fluorescence; cells loaded with 200 µM oleic acid; 230,000 compounds, 0.66% hits; AID 651582; inhibition, % at 12.5 µM;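 active = pattern-corrected inhibition of lipid staining of at least 50% with the nuclear-stain viability signal not falling by more than 50%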
AHR activator – activators of human aryl hydrocarbon receptor; AHR-responsive luciferase reporter cells, luminescence; activation, % at 5 µM; 320,000 compounds, 2.5% hits; AID 2796; in the data active = activation above about 47%
Target sequence (P35869 whole entry, looked up): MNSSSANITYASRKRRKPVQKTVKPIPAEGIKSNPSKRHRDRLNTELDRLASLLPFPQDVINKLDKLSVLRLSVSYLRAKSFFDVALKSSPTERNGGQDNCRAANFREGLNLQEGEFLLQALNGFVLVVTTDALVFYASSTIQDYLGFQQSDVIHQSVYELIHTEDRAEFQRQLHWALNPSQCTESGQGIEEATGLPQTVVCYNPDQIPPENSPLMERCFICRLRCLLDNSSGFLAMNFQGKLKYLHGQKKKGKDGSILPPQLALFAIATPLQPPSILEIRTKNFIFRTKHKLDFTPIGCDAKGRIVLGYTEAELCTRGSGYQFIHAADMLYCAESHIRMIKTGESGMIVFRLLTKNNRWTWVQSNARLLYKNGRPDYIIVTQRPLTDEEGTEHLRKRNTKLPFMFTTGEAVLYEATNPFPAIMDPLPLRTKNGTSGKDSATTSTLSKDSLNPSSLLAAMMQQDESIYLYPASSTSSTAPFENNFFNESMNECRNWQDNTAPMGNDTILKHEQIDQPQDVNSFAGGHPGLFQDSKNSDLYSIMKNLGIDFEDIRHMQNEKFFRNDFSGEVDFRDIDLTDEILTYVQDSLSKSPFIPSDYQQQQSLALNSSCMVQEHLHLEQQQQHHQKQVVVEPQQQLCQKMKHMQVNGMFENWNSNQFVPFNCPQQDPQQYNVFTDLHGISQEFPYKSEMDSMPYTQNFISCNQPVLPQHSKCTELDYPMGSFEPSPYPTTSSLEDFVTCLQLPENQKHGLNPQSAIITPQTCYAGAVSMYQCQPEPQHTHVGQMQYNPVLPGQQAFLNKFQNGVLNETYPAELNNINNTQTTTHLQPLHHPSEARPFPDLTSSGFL
Efflux pump mplx – inhibitors of Candida antifungal efflux pumps expressed in yeast. S. cerevisiae Candida pump triplex, Nile Red efflux. inhibition, % at 10 µM. 330,000 compounds, 0.44% hits;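 active = plate passing quality check with inhibition over a set limit, or well fluorescence over plate mean plus 4 SD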;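 also: Nile Red retained in pooled yeast measured as flow cytometry median fluorescence; higher means more Nile Red kept so more efflux inhibition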
Tb MetRS inh – blocks T. brucei methionyl-tRNA synthetase activity; purified T. brucei MetRS, ATP depletion, Kinase-Glo luminescence; inhibition, % at 11.9 µM; 360,000 compounds, 0.4% hits; AID 624268;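 active = inhibition above a per-plate cutoff of the control wells' mean inhibition plus 3 SD, cut at about 5.5% in these data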
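Dosing: 11.9 µM compound single dose, 0.9% DMSO; Assay system: purified T. brucei MetRS enzyme; Measured by: Kinase-Glo luciferase luminescence reporting remaining unconsumed ATP; Schedule: 15 min plus 2 h at 25 °C.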
Numbers stand for hits; . = inactive; / = no result given.

SMILES | SMARCA2 act | TAG inh | AHR activator | Efflux pump mplx | Tb MetRS inh
Cn1c(=O)oc2cc(S(=O)(=O)N3CCN(c4cccc(C(F)(F)F)c4)CC3)ccc21 | . | / | / | / | /
COc1ccc(Nc2nc(N)nc(COc3ccc(OC)cc3)n2)cc1 | . | . | 60.2 | . | .
Cc1cc(=O)n2[nH]c(-c3ccc(Cl)cc3)cc2n1 | 7.8 | . | . | . | .
COc1ccc(CNC(=O)CCc2nc(-c3ccccc3F)no2)c(OC)c1 | . | . | 49.0 | . | .
Fc1ccccc1Nc1nc(-c2ccncc2)nc2ccccc12 | . | . | 56.1 | . | .
CCCc1cc2c(O)ccc(O)c2c(=O)o1 | . | / | / | / | /
C#CCOc1nc(Nc2cccc([N+](=O)[O-])c2)nc(OCC#C)n1 | . | . | 52.3 | . | .
COc1cc2c(cc1NC(=O)COC(=O)[C@@H](NC(=O)c1ccccc1)C(C)C)oc1ccccc12 | . | / | 49 | . | .
CC(C)C[C@@H](CNCC(=O)[C@H](Cc1c[nH]c2ccccc12)NC(=O)c1[nH]cnc1C(=O)N[C@H](CN)CC(C)C)NC(=O)c1nc[nH]c1C(=O)N[C@@H](CC(=O)O)C(=O)O | . | . | / | / | 6.8
Cc1ccc(NC(=O)CNC(=O)c2ccc(Oc3ccccc3)cc2)nc1 | . | . | . | . | .
O=c1oc2ccccc2c(Nc2ccccc2O)c1[N+](=O)[O-] | . | . | . | . | .
NNC(=O)c1ccc(COc2ccc3c(c2)CCC3)o1 | . | / | 59 | . | .
COc1ccc(CNC(=O)[C@@H](Cc2ccccc2)NC(=O)[C@H]2O[C@@H](n3cnc4c(=O)[nH]c(N)nc43)[C@H](O)[C@@H]2O)cc1 | . | / | / | / | /
COc1cc(/C=C2\SC(=S)N(CC(=O)NC(C)(C)C)C2=O)cc(OC)c1OC | . | / | / | / | .
O=C(Nc1ccc(Cl)cc1)c1ccc2ncsc2c1 | . | / | 49 | . | .
CCCCn1c(NC(=O)c2ccco2)c(S(=O)(=O)c2ccc(C)cc2)c2nc3ccccc3nc21 | . | . | / | / | .
Cc1ccc(CNC[C@@]23CO[C@H](c4ccc(Cl)cc4)N2[C@@H](c2ccc(Cl)cc2)SC3)o1 | . | / | / | / | /
Cc1occc1-c1nnc(SCC(=O)N[C@@H]2CCc3ccccc32)n1-c1ccccc1 | . | / | / | / | /
CC[C@H](CCC(=O)N(c1ccccc1)c1ccccc1)c1ccc(C)cc1 | . | / | / | / | /
O=C(/C=C/c1cccc(F)c1)OCC(=O)c1ccc[nH]1 | 7.9 | . | . | . | .
Cc1cccc(-c2nnc(-c3ccccc3)o2)c1 | . | / | . | . | .
CCOC(=O)c1c(C)nc(-c2ccccc2)nc1NC(=O)CC | . | . | 47.1 | . | .
CCCNC(=O)c1noc2c1CCc1cc(OC)ccc1-2 | . | . | . | . | .
COc1ccc(-n2c(Cc3cccs3)nnc2SCC(=O)Nc2ccc(OCc3ccccc3)cc2)cc1 | . | / | / | / | /
O=C(Cc1nnc(NC(=O)c2ccccc2)s1)N/N=C/c1ccco1 | . | / | 115 | . | .
SMILES | SMARCA2 act | TAG inh | AHR activator | Efflux pump mplx | Tb MetRS inh
CCOc1ccccc1NC(=O)c1sc2ncn(CC(=O)N3CCOCC3)c(=O)c2c1C | . | / | 55 | . | .
C[C@@H]1COc2cc(Br)ccc2S(=O)(=O)N1Cc1cn(Cc2ccc(C(F)(F)F)cc2)nn1 | . | / | / | / | /
CN(C)c1ccc(NC(=O)CCn2c(=S)oc3ccccc32)cc1 | . | / | 59 | . | .
COC(=O)c1cc(-c2ccc(C(C)=O)cc2)c(=O)n2c1CCC2 | . | / | / | / | /
CCn1c(COc2ccc(C)cc2)nnc1SCC(=O)Nc1ccc(Oc2ccccc2)cc1 | . | / | / | / | /
O=C(Cn1ncc(N2CCOCC2)c(Cl)c1=O)c1ccc(Cl)cc1 | . | . | . | . | .
CC(=O)c1ccc(S(=O)(=O)Nc2cccc(S(=O)(=O)NC3=NCCC3)c2)cc1 | . | / | . | . | .
Cc1nn(-c2ccccn2)c2c1-c1nc(N3CCOCC3)ncc1CC2 | . | . | . | . | .
CCOc1nc(-c2ccncc2)nc2ccccc12 | . | . | 114.0 | . | .
CCNC1=C(Cl)C(=O)c2ccccc2C1=O | . | 62 | . | . | .
COc1ccc(C2C(=O)c3ccccc3C2=O)cc1 | . | . | . | . | .
Cc1ccc(-c2csc(NC(=O)c3c(C)noc3C)n2)s1 | / | . | 76 | . | .
CCn1cc(C(=O)N2CCN(c3ccccn3)CC2)c2cc(OC)c(OC)cc2c1=O | 8.4 | . | . | . | .
CC(=O)c1cccc(S(=O)(=O)Nc2cccc(S(=O)(=O)NC3=NCCC3)c2)c1 | 10 | / | . | . | .
Cn1c(=O)c(/C=C/c2ccccc2)nc2ccccc21 | . | . | 53 | . | .
CCOc1ccc(-n2c(C)cc(C(=O)CCl)c2C)cc1 | . | 59 | . | . | .
S=C(Nc1ccccc1)Nc1nc2ccccc2n1CCOc1ccc(Cl)cc1 | . | / | 55 | . | .
Cc1cccc(-c2noc(Cc3ccccc3)n2)c1 | . | / | . | . | .
CCOc1ccc(C(=O)Nc2cccc(C(=O)O)c2)cc1Cl | . | / | . | . | .
CCn1c(O)c(N=NC(=O)CNc2ccc(C)cc2)c2ccccc21 | . | . | 67.0 | . | .
CCn1c2ccccc2c2cc(NC(=O)COc3ccccc3OC)ccc21 | . | / | 62.3 | . | .
CCc1nc(SCc2cccnc2)c2c(=O)n(C)c(=O)n(C)c2n1 | . | . | 48 | . | .
CC(=O)Oc1cc2c(C(=O)NCc3ccncc3)c(C)oc2c2ccccc12 | . | . | 52 | . | .
Clc1ccc(-c2nnc(-c3ccccc3)c(-c3c[nH]c4ccccc34)n2)cc1 | . | . | 50.8 | . | .
COc1cccc(-c2nnc3sc(-c4cccs4)nn23)c1 | . | . | . | . | .
N#Cc1cccnc1Nc1ccc(Cl)cc1 | . | / | 54.6 | . | .
COc1ccc(CNC(=O)CCCn2c(=O)c3cccn3c3cccnc32)cc1 | . | . | / | / | .
CN1Cc2c(N3CCOCC3)nc3sc(C(=O)c4ccc(Br)cc4)c(N)c3c2CC1(C)C | . | 68.2 | . | . | .

High-throughput results (PubChem BioAssay)
